Bioassay records: PubChem BioAssay, several laboratories
An excerpt weighted towards active compounds, which were near 2.2% of everything screened.
GLD-1 RNA inh: GLD-1-TGE RNA interaction inhibition (C. elegans) | AID 2280 | inhibition, % at 5.96 µM | Q17339 | purified GLD-1 + fluorescein TGE RNA, fluorescence polarization | hit rate 0.44% among 320,000;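 active means percent inhibition above a per-plate cutoff, the plate mean of test compounds plus 3 SD, cut at about 30% in these data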;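 further: 0% = DMSO wells with GLD-1 and probe and 100% = wells lacking GLD-1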
VIM-2 inhibitor: inhibitors of Pseudomonas aeruginosa VIM-2 metallo-beta-lactamase; inhibition, % at 5.6 µM; purified VIM-2, nitrocefin hydrolysis, epi-absorbance fluorescence; AID 1527; hit rate 0.89% among 290,000;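 active means inhibition above the mean of all tested compounds plus 3 SD, cutoff set per screening run, cut at about 7.5% in these data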;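 further: red hydrolysis product quenches plate fluorescence so inhibitors raise well fluorescence; 0% = enzyme with DMSO and 100% = DMSO without enzyme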
MEX-5 binding: C. elegans MEX-5 TCR-2 RNA binding activity; hit rate 0.38% among 300,000; AID 1832; activity score (negative = inhibition of binding), % at 10 µM; Q9XUB2; MEX-5/FITC-TCR2 RNA binding, fluorescence polarization; active compounds read low;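 active means inhibition past about -25% in most replicates, and total fluorescence under double the plate's negative control median, limit read from the data; inconclusive means replicates evenly split on the limit, or fluorescence at least double controls; inactive means too little inhibition in most replicates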;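 further: 0% = DMSO and -100% = 5 µM competing unlabeled TCR2 RNA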
Target sequence (Q9XUB2 whole entry, looked up): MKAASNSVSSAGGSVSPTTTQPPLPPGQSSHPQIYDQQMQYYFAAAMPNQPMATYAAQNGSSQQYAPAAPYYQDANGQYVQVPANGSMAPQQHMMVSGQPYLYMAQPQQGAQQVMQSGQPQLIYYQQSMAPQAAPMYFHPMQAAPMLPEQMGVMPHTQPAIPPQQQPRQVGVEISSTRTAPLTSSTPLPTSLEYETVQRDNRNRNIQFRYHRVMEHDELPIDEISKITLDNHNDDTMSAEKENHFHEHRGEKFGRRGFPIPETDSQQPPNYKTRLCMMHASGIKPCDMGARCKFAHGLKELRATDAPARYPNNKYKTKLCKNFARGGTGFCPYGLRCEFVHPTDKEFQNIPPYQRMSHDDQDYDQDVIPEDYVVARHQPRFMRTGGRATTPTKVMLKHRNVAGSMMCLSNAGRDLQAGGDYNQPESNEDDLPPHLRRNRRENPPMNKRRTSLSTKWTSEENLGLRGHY
EBV gp42 inh: inhibitors of Epstein-Barr virus glycoprotein 42 | Q1HVG2 | Fluorescence polarization binding assay, mP read-out | inhibition, % (tested at 21.74 µM) | hit rate 0.42% among 220,000 | AID 1085; in the data active means inhibition above about 50%
Target sequence (Q1HVG2 whole entry, looked up): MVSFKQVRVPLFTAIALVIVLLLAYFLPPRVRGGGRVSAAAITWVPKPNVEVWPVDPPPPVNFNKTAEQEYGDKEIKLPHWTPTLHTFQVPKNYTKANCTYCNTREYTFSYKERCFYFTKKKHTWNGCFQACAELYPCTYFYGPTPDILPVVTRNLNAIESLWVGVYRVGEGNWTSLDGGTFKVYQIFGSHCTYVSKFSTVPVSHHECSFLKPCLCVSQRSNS
IMP-1 inh: inhibitors of Pseudomonas aeruginosa IMP-1 metallo-beta-lactamase; purified IMP-1, nitrocefin hydrolysis, epi-absorbance fluorescence; inhibition, % at 5.6 µM; hit rate 0.45% among 290,000;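 active means inhibition above the mean plus 3 SD of all compounds in the same screening run, cut at about 4.5% in these data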;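 further: 0% = IMP-1 with DMSO and 100% = DMSO wells lacking enzyme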
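System: Purified IMP-1 | Read-out basis: Percent enzyme inhibition | Controls: IMP-1 with DMSO as 0%, enzyme-free DMSO as 100% | Replicates: One well per compound | Doses: 5.6 µM nominal single concentration | Detection: Epi-absorbance fluorescence, 480 nm excitation, 530 nm emission | Incubation: 25 °C, 15 min preincubation, 25 min reaction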
Bcl-xL primary: inhibitors of human Bcl-xL; AID 2129; Q07817; GST-Bcl-xL / FITC-Bim BH3 peptide fluorescence polarization; inhibition, % at 10.9 µM; hit rate 0.7% among 320,000;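 active means inhibition above the mean of all tested compounds plus 3 SD, cutoff set per campaign, cut at about 30% in these data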;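 further: 0% = DMSO wells and 100% = unlabeled Bim-BH3 peptide competitor; inhibitors lower millipolarization by displacing the labeled peptide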
Numbers without * were called inactive; u = inconclusive; x = no result shown.

SMILES	GLD-1 RNA inh	VIM-2 inhibitor	MEX-5 binding	EBV gp42 inh	IMP-1 inh	Bcl-xL primary
CCOCCCNC(=O)c1ccc2c(c1)ncn2-c1ccccc1OC	2.0	-3.5	0.0	x	-4.5	0.0
COc1ccc(C(=O)NNC(=O)Cc2nc3nc(C)cc(C)n3n2)cc1	3.3	-7.4	-2.8	x	-1.5	3.8
Cc1ccc(NC(=O)CN(C)C2CCCCC2)cc1Cl	x	3.1	2.3	x	0.8	x
Cc1ncc(CO)c(/C=N/NC(=S)Nc2ccc(F)cc2)c1O	4.6	-1.4	-17.1	-15.4	-0.7	9.6
COc1ccc2c(=O)c(-c3ccc4c(c3)OCO4)coc2c1	5.7	-1.6	-0.6	-8.4	-4.6	0.8
Cc1ccc2c(c1)[C@H]1[C@H](CO2)[C@H](c2ccccc2)[C@]2(C)C(=O)N(Cc3ccc(F)cc3)CC(=O)N12	52.1*	x	x	x	x	x
COc1ccc(C(=O)Nc2c(O)ccc3ccccc23)cc1	1.6	x	-1.7	x	x	22.5
N#CC1=C(N)OC2=C(CC/C2=C\c2ccccc2)C1c1ccccc1 (stereo not drawn)	40.7*	-2.3	-5.6	94.6*	5.2*	7.9
CC(/C=C\c1ccccc1)=C/C(=O)O	5.3	-1.8	0.9	-5.2	-2.3	-1.6
Cc1ccccc1C1=N/C(=C/c2cccs2)C(=O)O1	0.8	-0.9	-27.5*	7.0	1.2	2.3
CCOC(=O)C1CCN(C(=O)NS(=O)(=O)c2ccc(C)cc2)CC1	-3.0	-0.4	0.0	7.4	9.6*	6.5
Cc1ccc2c(Cl)cc(Cl)c(OCC(=O)NCc3ccco3)c2n1	x	3.0	x	69.2*	-2.4	x
CCCCN(C)C(=O)CCC(=O)NNc1nc2ccccc2c2nc(C)nn12	0.4	-2.6	-31.9*	4.8	-6.1	1.6
CCCc1cc(=O)oc2c(C)c(OCC(=O)N3CCC(C(N)=O)CC3)ccc12	-3.2	-1.8	-0.8	x	-2.4	3.3
NC(c1ccccc1)c1ccncc1 (stereo not drawn)	5.4	-2.0	-1.1	x	-3.5	-5.9
CCCn1c(N)c(C(=O)COC(=O)c2cccc(S(=O)(=O)N3CCOCC3)c2)c(=O)[nH]c1=O	2.5	x	x	x	x	1.5
Brc1ccc(C2Nc3cccc4cccc(c34)N2)o1	20.4	-1.2	1.1	12.3	1.4	50.8*
Cc1cc(-c2n[nH]c(=S)n2CC(C)C)cs1	-6.2	8.6*	1.2	-14.7	-4.5	-9.7
Cc1cccc2sc(NNC(=O)c3cc(=O)c4ccccc4o3)nc12	-8.2	-1.2	-79.1*	-14.8	-1.3	3.7
CCOC(=O)C(=O)c1c(-c2ccc(C)cc2)nc2ccccn12	7.4	1.2	-2.1	-2.8	-0.8	63.1*
Cc1ccc(/C=C2/C(=O)c3ccc(C(=O)O)cc3C2=O)o1	x	-2.6	-26.0*	-14.2	-0.5	x
c1ccc(C2Nc3cccc4cccc(c34)N2)cc1	13.2	-1.3	0.1	x	-2.7	38.6*
O=S(=O)(Nc1nc2ccccc2nc1N1CCc2ccccc2C1)c1ccc(Cl)cc1	-0.7	-0.1	0.4	-1.7	-1.5	4.4
CC(C)(C)OC(=O)C[C@H]1C/C=C\C[C@H](CC(=O)NCCO)C(=O)NC[C@H](c2ccccc2)OC1=O	4.7	x	x	x	x	x
CC1CC(C)CN(CCCNC(=O)c2cc3c(=O)[nH]c4ccccc4c3n2C)C1 (stereo not drawn)	2.5	12.1*	0.8	-15.7	-1.6	3.9
SMILES	GLD-1 RNA inh	VIM-2 inhibitor	MEX-5 binding	EBV gp42 inh	IMP-1 inh	Bcl-xL primary
C1=C(c2ccc(-c3ccccc3)cc2)Nc2ncnn2C1c1ccco1 (stereo not drawn)	x	-2.7	x	149.5*	-2.8	x
O=c1cc(CO)oc(CN2CCCC2)c1O	6.3	-0.9	-7.3	-12.7	8.3*	17.4
Cc1cc(C)nc(SCC(=O)OCC(=O)Nc2ccccc2)n1	1.2	-1.9	-0.3	x	0.5	-0.9
COc1cc2c(cc1OC)-c1c(OC)c(OC)cc3ccnc(c13)C2=O	2.0	9.0*	-57.3*	4.9	-6.0	12.9
Nc1c(C(=O)Nc2ccc(S(=O)(=O)N3CCCC3)cc2)sc2nc3ccc(OC(F)(F)F)cc3cc12	22.9	-2.5	-12.6	-29.6	-1.8	57.3*
CC(=O)Nc1ccc(NC(=O)CSc2nnc(-c3cccs3)n2N)cc1	9.2	x	1.3	x	x	-3.2
Cc1ccc(S(=O)(=O)N2CCN(CC(=O)Nc3ccnn3C3CCCC3)CC2)cc1	0.5	x	x	x	x	3.8
COc1cc(/C=C2\N=C(c3ccccc3)OC2=O)ccc1OCc1c(C)no[n+]1[O-]	7.6	1.1	-0.9	24.4	-2.3	-0.5
CCc1ccc(NC(=O)/C(C#N)=C/c2cc3ccc(C)cc3nc2N2CCOCC2)cc1	2.9	-4.8	-40.7*	-58.1	-2.9	1.1
O=C1CNC(=S)N1CCc1ccc(O)c(O)c1	-1.8	-2.2	-30.0*	-3.9	-4.9	10.6
Cc1ccc(C(=O)NNC(=O)c2ccc(C)cc2)cc1	6.1	-1.2	-0.3	4.2	-1.8	-0.5
O=C(N/N=C/C=C\c1ccccc1[N+](=O)[O-])c1cccs1	4.7	-3.5	-1.1	12.2	-5.8	9.7
Cn1c(=O)c2c([nH]c(=S)n2Cc2ccc(Cl)cc2)n(C)c1=O	2.0	-4.0	0.2	x	-2.5	-26.0
Fc1ccc(C2=CC(c3ccco3)n3ncnc3N2)cc1 (stereo not drawn)	95.9*	-2.1	-51.0*	25.9	-0.3	152.1*
CCOC(=O)N1CC=C2C(C#N)=C(N)C(C#N)(C#N)[C@H](c3ccc(OCC)c(OCC)c3)[C@H]2C1	8.8	1.2	-8.6	-22.4	0.5	9.3
CSc1nc2sc3c(c2c2nncn12)CCC3	2.0	10.7*	0.8	2.3	-1.3	9.1
O=Cc1cc2ccccc2nc1SCc1ccc(Cl)cc1	-2.4	-3.0	-1.2	3.4	-0.1	4.3
O=S(=O)(Nc1ncccn1)c1ccc(NC(=S)Nc2ccccc2)cc1	-5.1	0.7	-0.8	x	-0.2	0.2
O=c1c2ccccc2sc2ccc(NCCCN3CCOCC3)cc12	36.4*	x	-2.4	x	x	15.0
NS(=O)(=O)c1ccc(CCNC(=O)CN2CCN(Cc3cccc4ccccc34)CC2)cc1	2.2	-3.2	1.4	x	-3.4	-2.8
Cc1ccccc1N=Nc1ccc(O)c2ncccc12	0.9	-4.1	0.6	-12.0	-1.9	4.2
COc1cc(/C=C2\SC(=O)N(Cc3ccc(F)cc3)C2=O)cc([N+](=O)[O-])c1O	x	-1.8	-0.5	58.5*	-1.7	x
CCNC(=O)/C(C#N)=C/c1c(N2CCCCCC2)nc2ccccn2c1=O	-1.0	1.5	0.1	x	-1.3	-0.7
Cc1[nH][nH]c(=O)c1C(c1ccc(O)c([N+](=O)[O-])c1)c1c(C)[nH][nH]c1=O	-0.8	0.1	-48.4*	-2.8	-3.5	7.2
